# Screens from PubChem BioAssay.
# ABCB1 inh = inhibitors of human ABCB1 transporter, ABCG2 counter-screen | CCRF-Adr cells, JC-1 efflux, flow cytometry | inhibition, % at 6.6 µM | 190,000 compounds, 0.067% hits; in the data active = inhibition above about 40%;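 note: 0% = vehicle and 100% = reference inhibitor; higher value means more JC-1 retained so stronger ABCB1 efflux block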
# ABCB6 inh MLPCN = blocks the human ABCB6 transporter. Q9NP58. K562-ABCB6 porphyrin accumulation, flow cytometry, 1 h; stronger effect = lower value. fluorescence ratio to DMSO, % at 10 µM. 360,000 compounds, 0.19% hits;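 active = fluorescence ratio to DMSO below 75%, the collection mean minus 3 SD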;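 note: signal is porphyrin accumulated inside mitochondria; 100% equals median channel fluorescence of DMSO control wells; lower ratio means ABCB6 inhibition with less porphyrin fluorescence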
# Target sequence (Q9NP58 whole entry, looked up): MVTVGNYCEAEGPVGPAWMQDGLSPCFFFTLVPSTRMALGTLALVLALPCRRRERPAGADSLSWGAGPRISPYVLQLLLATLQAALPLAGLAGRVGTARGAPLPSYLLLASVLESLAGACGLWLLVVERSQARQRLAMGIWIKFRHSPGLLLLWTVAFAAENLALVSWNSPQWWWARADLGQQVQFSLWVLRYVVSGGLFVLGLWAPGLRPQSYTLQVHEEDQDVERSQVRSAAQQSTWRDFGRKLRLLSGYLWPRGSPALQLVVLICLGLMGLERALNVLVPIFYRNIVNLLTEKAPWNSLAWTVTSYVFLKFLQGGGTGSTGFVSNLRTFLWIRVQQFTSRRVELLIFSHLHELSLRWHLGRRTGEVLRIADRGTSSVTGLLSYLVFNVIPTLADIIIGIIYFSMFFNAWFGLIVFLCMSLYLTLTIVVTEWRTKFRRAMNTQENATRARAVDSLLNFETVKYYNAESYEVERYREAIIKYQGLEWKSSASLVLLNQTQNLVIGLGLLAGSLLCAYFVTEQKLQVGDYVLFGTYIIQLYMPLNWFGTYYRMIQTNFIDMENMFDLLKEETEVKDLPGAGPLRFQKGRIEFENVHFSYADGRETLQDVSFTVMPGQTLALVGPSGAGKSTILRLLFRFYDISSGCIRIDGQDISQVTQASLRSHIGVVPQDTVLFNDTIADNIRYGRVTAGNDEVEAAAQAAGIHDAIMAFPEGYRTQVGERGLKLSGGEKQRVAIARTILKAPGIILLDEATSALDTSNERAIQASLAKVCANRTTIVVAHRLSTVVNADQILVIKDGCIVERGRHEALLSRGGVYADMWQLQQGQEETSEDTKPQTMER
# ABCG2 block = human ABCG2 inhibition, ABCB1 as counter-screen | Q9UNQ0 | inhibition, % at 6.6 µM | IgMXP3 cells, JC-1 efflux, flow cytometry | AID 1325 | 190,000 compounds, 0.1% hits;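 active = inhibition above 80%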;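 note: 0% = DMSO and 100% = nicardipine control wells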
#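 System: two drug-resistant human cell lines, ABCG2 and ABCB1; controls: nicardipine high and DMSO low controls; times: 10 min exposure at 25 °C with rotation, no wash; detection: flow cytometry of retained JC-1 fluorescence; read-out basis: percent efflux inhibition, scaled nicardipine 100% to DMSO 0%; doses: one concentration, 6.6 µM final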
# Diaph act CS = diaphorase activation or chemical reduction counter-screen. Diaphorase/resazurin coupled assay, resorufin fluorescence, 16 min; stronger effect = higher value; 1 = vehicle wells, 0 = NADH-free wells. activation factor at 20 µM. 190,000 compounds, 0.005% hits;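 active = diaphorase activity raised at least twofold by the compound at 20 µM; inactive = activation factor below 2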
#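 Measured by – red resorufin fluorescence at 544/590 nm excitation/emission · Test system – Clostridium kluyveri diaphorase, purified enzyme · Incubation – reaction time 16 min, room temperature · Buffer or medium – 50 mM HEPES pH 7.4 with 4.542 mM MgCl2, 0.005% Tween 20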
# FLuc act counter = affects firefly luciferase, flagging false hits in luciferase stimulation screens. P08659. ATPlite luciferase biochemical, luminescence, 10 min; 0 = ATP-free wells, 1 = DMSO control. activation factor at 10 µM. 200,000 tested, under 10 active;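 active = luciferase activation factor, scaled between plate controls, of at least 2 with compound at 10 µM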
#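 System: cell-free luciferase reagent; medium: PBS as buffer for the ATP substrate; doses: test compounds dosed from 2 mM stocks in 100% DMSO; incubation: 10 min, room temperature; measured by: luminescence from luciferase reaction; read-out: luciferase activation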
# FLuc inhib CS = inhibits firefly luciferase, flagging false hits in luciferase inhibition screens; inhibition, % at 10 µM; AID 1006; P08659; 200,000 compounds, 1.5% hits; ATPLite firefly luciferase biochemical luminescence, 10 min;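 active = inhibition above about 50% when tested at 10 µM, limit read from the data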
# Numbers without * were called inactive; . = no result given. Shown is part of a subset that was picked to be rich in hits.
SMILES,ABCB1 inh,ABCB6 inh MLPCN,ABCG2 block,Diaph act CS,FLuc act counter,FLuc inhib CS
CC1Sc2ccc(S(=O)(=O)N3CCC(C(=O)Nc4ccc(Cl)cc4)CC3)cc2NC1=O (centres undefined),.,103,.,.,.,.
O=C(CCCOc1ccccc1)NNC(=O)c1ccncc1,.,98,.,.,.,.
Cc1cccc(C(=O)NNC2=CC(=O)CC(C)(C)C2)c1O,.,93,.,.,.,.
Cc1ccc(Nc2nnc(SCC(=O)Nc3ncc(S(=O)(=O)c4ccc([N+](=O)[O-])cc4)s3)s2)cc1,-2,93,-14,1,0.9,10
O=C(Nc1ccc2c(c1)OCCO2)c1ccco1,0,101,1,0.8,0.5,50*
O=C1C(Cl)=C(Nc2ccc3cn[nH]c3c2)C(=O)c2ccccc21,.,65*,.,.,.,.
N/C(=N\OC(=O)c1ccc2ccccc2c1)c1ccccn1,0,119,2,0.9,0.1,90*
Cc1ccc2nc(-c3ccc(SCC(=O)Nc4ccc5c(c4)OCCO5)nc3)[nH]c2c1,0,100,-2,0.9,0.4,62*
CCn1nc(C(=O)OCC(=O)c2cc(C)n(Cc3cccs3)c2C)c2ccccc2c1=O,1,98,1,0.7,0.4,58*
CCOC(=O)Cc1csc(NC(=O)c2cc3c(s2)CCCC3)n1,0,184,0,0.9,0.4,61*
Cc1ccccc1OCc1nc2ccccc2[nH]1,0,97,0,1,0.5,53*
CCCc1ccc(-c2cc(C(=O)N/N=C/c3ccc([N+](=O)[O-])o3)c3ccccc3n2)cc1,0,98,-1,0.9,0.1,94*
O=C(Nc1ccc(NC(=O)c2cccnc2Cl)cc1)c1cccc(Cl)c1,.,95,.,.,.,.
CC(C)c1ccc(C2NC(=S)NC3=C2C(=O)CCC3)cc1 (centres undefined),1,69*,4,0.9,1.1,-5
COc1ccc(OC)c(/C=N/NC(=O)c2[nH]ncc2Br)c1,.,98,.,.,.,.
C=CCN=C1NN=C(c2ccc3c(c2)OCCO3)CS1,-3,104,-2,0.9,0.1,94*
O=C(OCC(=O)c1ccc(Cl)s1)c1ccccn1,0,98,-1,1.1,0.4,57*
Clc1ccc(OCCSc2ncccn2)c(Br)c1,1,103,4,0.8,0.5,54*
CCN(C(=O)CSc1n[nH]c(N)n1)c1cccc2ccccc12,.,85,.,.,.,.
CCOC(=O)C(NC(=O)Nc1ccc(F)cc1)(OCC)C(F)(F)F (centres undefined),0,88,3,0.9,1,0
COc1cccc(/C=N/Nc2ccc(C(=O)O)cc2)c1O,0,103,1,0.9,0.2,83*
O=C(COC(=O)c1cccnc1Cl)c1ccc(Cl)cc1Cl,0,104,2,0.8,0.2,78*
COc1cc(/C=N/N=C(N)N)ccc1OCc1ccc(Cl)cc1,1,93,4,1.8,0.8,17
c1ccc(CNc2nc3ccccc3[nH]2)cc1,0,100,1,0.8,0.4,64*
CC1(C)CC(=O)c2sc(NC(=O)c3ccccc3)nc2C1,-1,.,7,1,0.1,88*
SMILES,ABCB1 inh,ABCB6 inh MLPCN,ABCG2 block,Diaph act CS,FLuc act counter,FLuc inhib CS
CCOc1ccc(NCC(=O)N/N=C/C=C/c2ccccc2)cc1,1,99,4,0.7,0.4,56*
O=C(/C=C/Nc1ccccc1F)c1ccc(Br)cc1,-1,89,-3,0.9,0.2,80*
NC(=O)c1ccccc1N/C=C/C(=O)c1ccc(Cl)cc1Cl,1,106,7,0.8,0,96*
Cc1ccc(S(=O)(=O)NCCN=C(CN2CCCC2)NS(=O)(=O)c2ccc(C)cc2)cc1,0,66*,0,0.9,1,-4
O=C(NCc1ccco1)c1cnn2c(C(F)F)cc(-c3ccccc3)nc12,-2,96,-1,0.9,1.1,-8
COc1cc(OC)c(C(=O)O/N=C(\N)c2cccc(C)c2)cc1OC,.,97,.,.,.,.
O=C(NC1(C(=O)NC2CCCCC2)CCCCC1)c1ccc2c(c1)OCO2,0,94,0,1,1.1,-6
COc1cccc(N2CCN(C(=O)c3oc4ccccc4c3NC(=O)Cc3ccc(OC)c(OC)c3)CC2)c1,.,95,.,.,.,.
Cc1ccc(Nc2nc(-c3cccs3)cs2)nc1,0,121,16,0.8,0.2,85*
CCCOc1ccc(-c2nnc(-c3ccco3)o2)cc1,-5,101,-4,1.1,0.2,77*
O=C(/C(=C(\O)c1ccccc1)c1nc2ccccc2[nH]1)c1ccccc1,.,103,.,.,.,.
Nc1ccc(-c2nc3cc(N)ccc3s2)cc1,-1,98,-3,0.9,0.1,89*
Cc1ccc(/C=C/C(=O)c2ccc(O)cc2)cc1,.,100,.,.,.,.
CCn1c(SCC(=O)N2CCC(C)CC2)nc2c(c1=O)SC(C)C2 (centres undefined),.,94,.,.,.,.
CCc1cccc(C)c1NC(=O)CN1C(=O)NC(CCc2ccccc2)C1=O (centres undefined),.,101,.,.,.,.
NC1=NN=C(c2ccc3c(c2)OCCO3)CS1,-1,95,1,0.9,0.2,79*
Cc1c(N=Cc2nc3ccccc3n2C)c(=O)n(-c2ccccc2)n1C,2,94,90*,1,0.2,83*
Cc1cc(C)nc(SSc2nc(C)cc(C)n2)n1,.,95,.,.,.,.
COc1ccccc1C1CC(c2cccs2)=NN1C(=O)CCC(=O)O (centres undefined),.,102,.,.,.,.
Cc1ccccc1-n1ncc2c1CC(C)(C)CC2NC(=O)c1cn[nH]c1C (centres undefined),.,97,.,.,.,.
Cc1ccc(NC(=O)C(=O)NCc2ccc(/C=N/NC(=O)c3c(C)nc4ccccn34)o2)cc1,0,100,40,1,0.3,73*
CN(C)c1ccc(-c2noc(-c3ccccc3O)n2)cc1,0,88,1,0.9,0.4,58*
COc1ccc(-c2cc(C)nc3c(-c4ccccc4)cnn23)cc1,1,101,25,0.8,0.5,51*
O=C1/C(=C/N(C(=O)c2ccco2)c2ccc(Cl)cc2)Sc2ccccc21,0,105,-2,0.9,0.1,86*
COc1ccc(Cl)cc1NC(=O)CN(C)CC(=O)Nc1c(C)n(C)n(-c2ccccc2)c1=O,.,90,.,.,.,.
CC(=O)Nc1ccc(N=Nc2c(C)[nH]n(C(N)=S)c2=O)cc1,-1,95,-1,0.7,0.7,29
NC(=O)c1ccccc1N/C=C/C(=O)c1cccs1,0,98,2,0.9,0.2,85*
CN1C(=O)C(C)(C)c2cc(S(=O)(=O)NCC3CCC(C(=O)NCc4ccccc4)CC3)ccc21 (centres undefined),.,96,.,.,.,.
O=C(Cn1c(=O)[nH]c2sc3c(c2c1=O)CCCC3)NCC1CCCO1 (centres undefined),.,104,.,.,.,.
CC1(C)CC(=O)C=C(NNC(=O)c2ccccc2O)C1,0,96,1,1,0.1,91*
